In ChEMBL document CHEMBL5303300, “EUbOPEN Chemogenomics Library - Multiplex” (2023):
Where “and” joins values, the source holds several entries; their conditions need not be identical. Identical values can stand only once.

Tested on: Fibroblast
Assay: Multiplex assay against human fibroblast
Assay type: toxicity, cell-based
Details: number of replicates 2
Summary of the method: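 Values for tubulin, mitochondrial-mass and membrane-permeability phenotypes are per cents of cells with healthy nuclei. These cells were identified by CellPathfinder machine-learning gating of live cells that had been stained at seeding with Hoechst33342, BioTracker Green Microtubule Cytoskeleton Dye, MitoTracker Red and Annexin V Alexa Fluor 680 and imaged on a CQ1 microscope at 37°C and 5% CO2 after compound addition. The gating first set Hoechst high-intensity objects apart from normal cells, then split normal cells into healthy, pyknosed or fragmented nuclei, and pyknosed cells into mitotic or apoptotic.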

[1] = 12 h, 1 µM, compound concentration 1 uM
[2] = 12 h, 10 µM, compound concentration 10 uM
[3] = 24 h, 1 µM, compound concentration 1 uM
[4] = 24 h, 10 µM, compound concentration 10 uM
[5] = 48 h, 1 µM, compound concentration 1 uM
[6] = 48 h, 10 µM, compound concentration 10 uM

SMILES: CC(C)N1CCN(Cc2cnc(-c3cc(-c4cccc5[nH]ccc45)cc4[nH]ncc34)o2)CC1 [NEMIRALISIB]
- Population Apoptotic (%) [1]: 48% and 43%
- Population Fragmented Nuclei (%) [1]: 10%
- Population Healthy Nuclei (%) [1]: 72% and 64%
- Population Hoechst High Intensity Objects (%) [1]: 0%
- Population Membrane Permeable-Phenotype (%) [1]: 6% and 3%
- Population Mitochondria Different-Phenotype (%) [1]: 2% and 0%
- Population Mitotic Cells (%) [1]: 51% and 56%
- Population Normal (%) [1]: 100% and 99%
- Population Pyknosed Nuclei (%) [1]: 16% and 24%
- Population Tubulin-Different-Phenotype (%) [1]: 19% and 9%
- Total Cell Count [1]: 206 and 286
- Population Apoptotic (%) [2]: 32% and 38%
- Population Fragmented Nuclei (%) [2]: 7% and 15%
- Population Healthy Nuclei (%) [2]: 63% and 69%
- Population Hoechst High Intensity Objects (%) [2]: 0% and 2%
- Population Membrane Permeable-Phenotype (%) [2]: 7%
- Population Mitochondria Different-Phenotype (%) [2]: 6% and 12%
- Population Mitotic Cells (%) [2]: 67% and 61%
- Population Normal (%) [2]: 100% and 97%
- Population Pyknosed Nuclei (%) [2]: 28% and 15%
- Population Tubulin-Different-Phenotype (%) [2]: 58% and 61%
- Total Cell Count [2]: 207 and 263
- Population Apoptotic (%) [3]: 50% and 62%
- Population Fragmented Nuclei (%) [3]: 8% and 10%
- Population Healthy Nuclei (%) [3]: 70%
- Population Hoechst High Intensity Objects (%) [3]: 0%
- Population Membrane Permeable-Phenotype (%) [3]: 7%
- Population Mitochondria Different-Phenotype (%) [3]: 2% and 1%
- Population Mitotic Cells (%) [3]: 50% and 37%
- Population Normal (%) [3]: 100%
- Population Pyknosed Nuclei (%) [3]: 20% and 19%
- Population Tubulin-Different-Phenotype (%) [3]: 25% and 11%
- Total Cell Count [3]: 201 and 273
- Population Apoptotic (%) [4]: 52% and 71%
- Population Fragmented Nuclei (%) [4]: 5% and 15%
- Population Healthy Nuclei (%) [4]: 72% and 68%
- Population Hoechst High Intensity Objects (%) [4]: 3% and 5%
- Population Membrane Permeable-Phenotype (%) [4]: 7% and 3%
- Population Mitochondria Different-Phenotype (%) [4]: 17% and 22%
- Population Mitotic Cells (%) [4]: 47% and 28%
- Population Normal (%) [4]: 96% and 95%
- Population Pyknosed Nuclei (%) [4]: 22% and 15%
- Population Tubulin-Different-Phenotype (%) [4]: 64% and 58%
- Total Cell Count [4]: 175 and 240
- Population Apoptotic (%) [5]: 54% and 64%
- Population Fragmented Nuclei (%) [5]: 11% and 12%
- Population Healthy Nuclei (%) [5]: 73% and 67%
- Population Hoechst High Intensity Objects (%) [5]: 0%
- Population Membrane Permeable-Phenotype (%) [5]: 9% and 3%
- Population Mitochondria Different-Phenotype (%) [5]: 3% and 0%
- Population Mitotic Cells (%) [5]: 45% and 35%
- Population Normal (%) [5]: 100%
- Population Pyknosed Nuclei (%) [5]: 15% and 19%
- Population Tubulin-Different-Phenotype (%) [5]: 15% and 7%
- Total Cell Count [5]: 214 and 290
- Population Apoptotic (%) [6]: 84% and 61%
- Population Fragmented Nuclei (%) [6]: 10% and 15%
- Population Healthy Nuclei (%) [6]: 69% and 68%
- Population Hoechst High Intensity Objects (%) [6]: 7% and 5%
- Population Membrane Permeable-Phenotype (%) [6]: 6% and 4%
- Population Mitochondria Different-Phenotype (%) [6]: 11% and 14%
- Population Mitotic Cells (%) [6]: 15% and 38%
- Population Normal (%) [6]: 92% and 94%
- Population Pyknosed Nuclei (%) [6]: 19% and 16%
- Population Tubulin-Different-Phenotype (%) [6]: 34% and 40%
- Total Cell Count [6]: 178 and 231

SMILES: CS(=O)(=O)c1ccc(C(=O)Nc2cccc(COc3cc(F)c(Br)cc3CN3CC[C@H](O)C3)c2)c(Cl)c1.O=CO
- Population Apoptotic (%) [1]: 46% and 35%
- Population Healthy Nuclei (%) [1]: 48% and 72%
- Population Mitotic Cells (%) [1]: 53% and 64%
- Population Pyknosed Nuclei (%) [1]: 41% and 16%
- Total Cell Count [1]: 114 and 171
- Population Apoptotic (%) [2]: 51% and 40%
- Population Healthy Nuclei (%) [2]: 48% and 51%
- Population Mitotic Cells (%) [2]: 48% and 59%
- Population Pyknosed Nuclei (%) [2]: 33% and 23%
- Total Cell Count [2]: 211 and 262
- Population Apoptotic (%) [3]: 55% and 57%
- Population Healthy Nuclei (%) [3]: 50%
- Population Mitotic Cells (%) [3]: 42%
- Population Pyknosed Nuclei (%) [3]: 39% and 18%
- Total Cell Count [3]: 120 and 190
- Population Apoptotic (%) [4]: 77% and 74%
- Population Healthy Nuclei (%) [4]: 53% and 58%
- Population Mitotic Cells (%) [4]: 22%
- Population Pyknosed Nuclei (%) [4]: 26% and 19%
- Total Cell Count [4]: 217 and 251
- Population Apoptotic (%) [5]: 75% and 82%
- Population Healthy Nuclei (%) [5]: 62%
- Population Mitotic Cells (%) [5]: 24%
- Population Pyknosed Nuclei (%) [5]: 23% and 11%
- Total Cell Count [5]: 123 and 198
- Population Apoptotic (%) [6]: 92% and 82%
- Population Healthy Nuclei (%) [6]: 62% and 60%
- Population Mitotic Cells (%) [6]: 7%
- Population Pyknosed Nuclei (%) [6]: 15% and 14%
- Total Cell Count [6]: 245 and 274

SMILES: CNS(=O)(=O)c1ccc(N(C)C)c(Nc2ncnc3cc(OC)c(OC)cc23)c1
- Population Apoptotic (%) [1]: 40% and 34%
- Population Fragmented Nuclei (%) [1]: 11% and 10%
- Population Healthy Nuclei (%) [1]: 55% and 63%
- Population Hoechst High Intensity Objects (%) [1]: 0%
- Population Membrane Permeable-Phenotype (%) [1]: 4% and 6%
- Population Mitochondria Different-Phenotype (%) [1]: 0%
- Population Mitotic Cells (%) [1]: 60% and 65%
- Population Normal (%) [1]: 100%
- Population Pyknosed Nuclei (%) [1]: 33% and 26%
- Population Tubulin-Different-Phenotype (%) [1]: 9% and 6%
- Total Cell Count [1]: 136 and 169
- Population Apoptotic (%) [2]: 41% and 28%
- Population Fragmented Nuclei (%) [2]: 13% and 8%
- Population Healthy Nuclei (%) [2]: 61% and 67%
- Population Hoechst High Intensity Objects (%) [2]: 0%
- Population Membrane Permeable-Phenotype (%) [2]: 4% and 6%
- Population Mitochondria Different-Phenotype (%) [2]: 1%
- Population Mitotic Cells (%) [2]: 58% and 71%
- Population Normal (%) [2]: 99% and 100%
- Population Pyknosed Nuclei (%) [2]: 24% and 23%
- Population Tubulin-Different-Phenotype (%) [2]: 22% and 16%
- Total Cell Count [2]: 206 and 246
- Population Apoptotic (%) [3]: 37% and 46%
- Population Fragmented Nuclei (%) [3]: 11% and 13%
- Population Healthy Nuclei (%) [3]: 54% and 60%
- Population Hoechst High Intensity Objects (%) [3]: 0%
- Population Membrane Permeable-Phenotype (%) [3]: 2% and 8%
- Population Mitochondria Different-Phenotype (%) [3]: 0% and 2%
- Population Mitotic Cells (%) [3]: 62% and 53%
- Population Normal (%) [3]: 99%
- Population Pyknosed Nuclei (%) [3]: 33% and 25%
- Population Tubulin-Different-Phenotype (%) [3]: 8% and 10%
- Total Cell Count [3]: 136 and 162
- Population Apoptotic (%) [4]: 56% and 43%
- Population Fragmented Nuclei (%) [4]: 11% and 10%
- Population Healthy Nuclei (%) [4]: 66% and 71%
- Population Hoechst High Intensity Objects (%) [4]: 0%
- Population Membrane Permeable-Phenotype (%) [4]: 7% and 2%
- Population Mitochondria Different-Phenotype (%) [4]: 2%
- Population Mitotic Cells (%) [4]: 43% and 56%
- Population Normal (%) [4]: 100% and 99%
- Population Pyknosed Nuclei (%) [4]: 22% and 17%
- Population Tubulin-Different-Phenotype (%) [4]: 20% and 12%
- Total Cell Count [4]: 207 and 220
- Population Apoptotic (%) [5]: 53% and 68%
- Population Fragmented Nuclei (%) [5]: 20% and 18%
- Population Healthy Nuclei (%) [5]: 59% and 65%
- Population Hoechst High Intensity Objects (%) [5]: 0%
- Population Membrane Permeable-Phenotype (%) [5]: 10% and 7%
- Population Mitochondria Different-Phenotype (%) [5]: 1%
- Population Mitotic Cells (%) [5]: 46% and 31%
- Population Normal (%) [5]: 99% and 100%
- Population Pyknosed Nuclei (%) [5]: 19% and 15%
- Population Tubulin-Different-Phenotype (%) [5]: 15% and 8%
- Total Cell Count [5]: 154 and 185
- Population Apoptotic (%) [6]: 62% and 75%
- Population Fragmented Nuclei (%) [6]: 17% and 14%
- Population Healthy Nuclei (%) [6]: 68% and 78%
- Population Hoechst High Intensity Objects (%) [6]: 0%
- Population Membrane Permeable-Phenotype (%) [6]: 6% and 3%
- Population Mitochondria Different-Phenotype (%) [6]: 2% and 3%
- Population Mitotic Cells (%) [6]: 37% and 25%
- Population Normal (%) [6]: 99% and 100%
- Population Pyknosed Nuclei (%) [6]: 14% and 7%
- Population Tubulin-Different-Phenotype (%) [6]: 12% and 11%
- Total Cell Count [6]: 193 and 207
